The results in this text go back to ChEMBL document CHEMBL3044699, “Synthesis and herbicidal activity of N-oxide derivatives” (2000).

The subject of assay [1] is Triticum aestivum. Description: Pre-emergence herbicidal activity against Triticum aestivum (wheat) assessed as reduction in aerial weight at 50 mol/ha relative to untreated control. Also on record: scale not given: the % may be the effect or the level left. The assay is classed as functional. Put shortly:
(§1)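 Wheat was grown in sterilized sand flats at near-neutral pH and treated pre-emergence at 6.4–19.6 kg/ha in acetone-, DMSO- or Tween 80-containing vehicles. Length of first leaf, aerial weight and radicular weight were compared with untreated control and scored 4 (100–80% reduction), 3 (79–50%), 2 (49–20%), 1 (19–1%) or 0 (increase). Atrazine 2.5 kg/ha was the positive control. Duplicate runs; ANOVA.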

Assay [2] relates to Triticum aestivum. Description: Post-emergence herbicidal activity against Triticum aestivum (wheat) at 50 mol/ha measured 10 days post compound application. In kind it is functional, organism-based. The procedure, abridged:
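Post-emergence greenhouse test on T. aestivum, set up identically to the pre-emergence test: sterilized sand flats at near-neutral pH, application at 6.4–19.6 kg/ha in acetone/DMSO/water-based vehicles, and reduction of plant parameters versus untreated control scored on a 0–4 scale. Atrazine 2.5 kg/ha was the positive control. Duplicate; ANOVA.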

Assay [3] deals with Triticum aestivum. Description: Pre-emergence herbicidal activity against Triticum aestivum (wheat) assessed as reduction in length of the first leaf at 50 mol/ha relative to untreated control. In kind it is functional. Further details: scale not given: the % may be the effect or the level left. The procedure, abridged: as §1
Assay [4] has as its system Triticum aestivum. Description: Pre-emergence herbicidal activity against Triticum aestivum (wheat) assessed as reduction in radicular weight at 50 mol/ha relative to untreated control. The assay is classed as functional. Also on record: scale not given: the % may be the effect or the level left. The procedure, abridged: as §1
The subject of assay [5] is Triticum aestivum. Briefly: Pre-emergence herbicidal activity against Triticum aestivum (wheat) assessed as germination seeds level at 50 mol/ha relative to untreated control. In kind it is functional. Put shortly: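 Pre-emergence greenhouse assay on T. aestivum sown in sterilized sand in celled flats, with the medium near neutral pH. Compound was applied in acetone/H₂O, DMSO/H₂O, acetone/DMSO or acetone/DMSO/H₂O/Tween 80 at 6.4–19.6 kg/ha. Percentage of germinated seeds was calculated against untreated control. Atrazine (2.5 kg/ha, 12 mol/ha) was the positive control. Run in duplicate; ANOVA.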

Assay [6] has as its system Triticum aestivum. Briefly: Stimulation of plant growth parameters in Triticum aestivum (wheat) assessed as increase in aerial weight at 50 mol/ha. In kind it is functional, organism-based. The procedure, abridged: as §1
For assay [7], the system named is Triticum aestivum. Briefly: Stimulation of plant growth parameters in Triticum aestivum (wheat) assessed as increase in radicular weight at 50 mol/ha. The assay is classed as functional, organism-based. Put shortly:
as §1

Assay [8] relates to Triticum aestivum. Description: Stimulation of plant growth parameters in Triticum aestivum (wheat) assessed as increase in length of the first leaf at 50 mol/ha. In kind it is functional, organism-based. The procedure, abridged:
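Pre-emergence greenhouse whole-plant test on T. aestivum L. Seeds were grown in sterilized sand in celled flats, with the medium near neutral pH. Compound was applied in acetone/H₂O, DMSO/H₂O, acetone/DMSO or acetone/DMSO/H₂O/Tween 80 vehicle, at 6.4–19.6 kg/ha by weight. Length of first leaf was compared with untreated control, with a score of 0 marking an increase. Atrazine at 2.5 kg/ha was the positive control. Run in duplicate and analysed by ANOVA.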

Calls of active or inactive are those of the source. The calls are words filed in the database; no cut-off is given here.

For `[O-][n+]1onc(-c2ccccc2)c1CCl`, the Activity in the assay with Triticum aestivum [1] came to 1%; in the assay on Triticum aestivum [3], 1%; with Triticum aestivum [4], 1%; with Triticum aestivum [5], 100%. The result with Triticum aestivum [2] was inactive.
With `CCCCCCNC(=O)N/N=C/c1no[n+]([O-])c1C`, the Activity came to 4% with Triticum aestivum [1], 3% in the assay with Triticum aestivum [3], 3% in the assay with Triticum aestivum [4] and 95% in the assay with Triticum aestivum [5].
Turning to `COC(=O)N/N=C/c1c(-c2ccccc2)no[n+]1[O-]`, the Activity is listed as 2% in the assay with Triticum aestivum [3], 2% with Triticum aestivum [4] and 100% in the assay with Triticum aestivum [5]. Also, the result in the assay on Triticum aestivum [6] was Active.
As to `Cc1c(/C=N/NC(N)=O)no[n+]1[O-]`, the results for the Activity in the assay on Triticum aestivum [1], with Triticum aestivum [4] and with Triticum aestivum [5] were 4%, 3% and 89%, respectively.
Regarding `O=Cc1ccc2no[n+]([O-])c2c1` [6-FORMYLBENZO[C][1,2,5]OXADIAZOLE1-OXIDE], the Activity in the assay with Triticum aestivum [1] was determined as 1%; in the assay on Triticum aestivum [3] it was 2%; with Triticum aestivum [5], 100%. Besides, in the assay with Triticum aestivum [7], the outcome was Active.
In the case of `COCCNC(=O)c1ccc2c(c1)no[n+]2[O-]`, the Activity came to 1% in the assay on Triticum aestivum [1], 2% in the assay with Triticum aestivum [3], 1% in the assay with Triticum aestivum [4] and 100% in the assay on Triticum aestivum [5].
Take `Cc1ccc2no[n+]([O-])c2c1` [6-METHYLBENZO[C][1,2,5]OXADIAZOLE1-OXIDE]: the Activity in the assay on Triticum aestivum [1] is reported as 3%; with Triticum aestivum [3], 3%; in the assay on Triticum aestivum [4], 3%; in the assay with Triticum aestivum [5], 100%.
Regarding `O=C1c2ccccc2C(=O)N1Cc1c(-c2ccccc2)no[n+]1[O-]`, the result in the assay on Triticum aestivum [8] and with Triticum aestivum [6] was Active. The Activity with Triticum aestivum [4] was 1%; in the assay with Triticum aestivum [5], 100%.
In the case of `O=Cc1c(-c2ccccc2)no[n+]1[O-]`, the Activity amounted to 1% with Triticum aestivum [3], 1% with Triticum aestivum [4] and 100% with Triticum aestivum [5]. The result in the assay with Triticum aestivum [6] was Active.
Consider `[O-][n+]1onc(-c2ccccc2)c1CN1CCN(c2ncccn2)CC1`, for which the outcome in the assay on Triticum aestivum [1], in the assay on Triticum aestivum [2], in the assay on Triticum aestivum [3] and with Triticum aestivum [4] was inactive. The Activity in the assay with Triticum aestivum [5] is 100%.
Regarding `[O-][n+]1onc(-c2ccccc2)c1CNc1ccc(Br)cc1`, the Activity with Triticum aestivum [1] is given as 1%; with Triticum aestivum [3], 2%; with Triticum aestivum [4], 1%; in the assay on Triticum aestivum [5], 100%.
With `Cc1c(C)[n+]([O-])c2cc(/C=N/NC(=O)NCCc3ccccc3)ccc2[n+]1[O-]`, the result in the assay on Triticum aestivum [8] and with Triticum aestivum [6] was Active. The Activity is given as 1% in the assay on Triticum aestivum [4] and 100% in the assay on Triticum aestivum [5].
In the case of `COc1ccc(NCc2c(-c3ccccc3)no[n+]2[O-])cc1`, the Activity with Triticum aestivum [1] was 1%; in the assay with Triticum aestivum [3], 1%; in the assay on Triticum aestivum [4], 1%; in the assay on Triticum aestivum [5], 100%.
On to `O=C(O)c1ccc2no[n+]([O-])c2c1`, for which the Activity in the assay on Triticum aestivum [1] was found to be 1%; in the assay with Triticum aestivum [3] it was 1%; in the assay with Triticum aestivum [4] it was 1%; in the assay on Triticum aestivum [5], 100%. Further, in the assay with Triticum aestivum [2], the outcome was inactive.
`COC(=O)N/N=C/c1no[n+]([O-])c1C`: the results for the Activity with Triticum aestivum [1], in the assay on Triticum aestivum [3] and in the assay with Triticum aestivum [5] were 3%, 3% and 15%, respectively. The result in the assay with Triticum aestivum [7] was Active.
On to `O=C(Nc1ccc(Cl)cc1)c1ccc2c(c1)no[n+]2[O-]`, for which the Activity in the assay with Triticum aestivum [1] is reported as 3%; in the assay on Triticum aestivum [3], 3%; in the assay with Triticum aestivum [4] it was 4%; in the assay with Triticum aestivum [5] it was 96%.
Consider `COC(=O)N/N=C/c1ccc2c(c1)[n+]([O-])c(C)c(C)[n+]2[O-]`, for which the result in the assay on Triticum aestivum [8], in the assay with Triticum aestivum [7] and in the assay on Triticum aestivum [6] was Active. For the same molecule, the Activity in the assay with Triticum aestivum [5] is 100%.
On to `Cc1c(C=O)no[n+]1[O-]`, for which the values for the Activity with Triticum aestivum [3], in the assay on Triticum aestivum [4] and in the assay with Triticum aestivum [5] were 1%, 1% and 100%, respectively. Besides, the outcome in the assay on Triticum aestivum [6] was Active.
With `O=C(c1ccc2c(c1)no[n+]2[O-])N1CCOCC1`, the Activity was 3% with Triticum aestivum [1], 3% in the assay on Triticum aestivum [3], 3% in the assay with Triticum aestivum [4] and 100% in the assay on Triticum aestivum [5].
As for `[O-][n+]1onc(-c2ccccc2)c1CNc1ccc(Cl)cc1`, the Activity stood at 1% in the assay with Triticum aestivum [1], 1% in the assay on Triticum aestivum [3], 1% in the assay with Triticum aestivum [4] and 100% in the assay on Triticum aestivum [5].
For `Cc1c(/C=N/NC(N)=S)no[n+]1[O-]`, the values for the Activity in the assay on Triticum aestivum [1], in the assay with Triticum aestivum [4] and in the assay with Triticum aestivum [5] were 4%, 4% and 92%, respectively.
On to `COC(=O)N/N=C/c1ccc2nonc2c1`, for which the result in the assay with Triticum aestivum [8], with Triticum aestivum [7] and with Triticum aestivum [6] was Active. For the same molecule, the Activity in the assay on Triticum aestivum [5] turned out to be 100%.
For `O=C(NCCc1ccccc1)N/N=C/c1ccc2c(c1)no[n+]2[O-]`, the Activity with Triticum aestivum [1] is on record as 2%; in the assay on Triticum aestivum [3], 2%; with Triticum aestivum [4] it was 2%; in the assay with Triticum aestivum [5], 100%.
On to `NC(=S)N/N=C/c1c(-c2ccccc2)no[n+]1[O-]`, for which the Activity in the assay on Triticum aestivum [3] came out at 2%; with Triticum aestivum [4], 3%; in the assay with Triticum aestivum [5], 100%. Also, the outcome in the assay with Triticum aestivum [6] was Active.
For the molecule `[O-][n+]1onc2ccccc21` [BENZO[C][1,2,5]OXADIAZOLE 1-OXIDE], the outcome with Triticum aestivum [1], with Triticum aestivum [2], in the assay with Triticum aestivum [3] and in the assay on Triticum aestivum [4] was inactive. Moreover, the Activity in the assay on Triticum aestivum [5] is 100%.
For `CCCCNC(=O)c1ccc2c(c1)no[n+]2[O-]`, the Activity with Triticum aestivum [1] is given as 3%; in the assay on Triticum aestivum [3], 3%; in the assay on Triticum aestivum [4] it was 3%; in the assay with Triticum aestivum [5], 46%.
On to `COC(=O)N/N=C/c1ccc2c(c1)no[n+]2[O-]`, for which the Activity in the assay on Triticum aestivum [1] is 1%; in the assay with Triticum aestivum [3], 1%; in the assay with Triticum aestivum [4], 3%; in the assay on Triticum aestivum [5], 75%.
